Data set [1] is described as follows: Cytotoxicity against mouse NCTC-1469 cells up to 20 uM incubated for 24 hrs by MTT assay. The format is cell-based.
Data set [2] relates to PANC-1. Briefly: Induction of apoptosis in human PANC1 cells in nutrient-deprived medium assessed as early apoptotic cells at 20 uM incubated for 24 hrs by Annexin V-FITC/PI double staining based flow cytometric analysis (reference value: 0.22 to 14.25%). The format is functional. The method in brief: (§1)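 PANC-1 cells under NDC exposed 24 h at 5.0, 10.0 or 20.0 µM. Annexin V-FITC/PI double staining, flow cytometric quantification of live, early apoptotic, late apoptotic and necrotic fractions. Arctigenin as positive control.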
A general note: In flow cytometry, cells or beads pass a laser one at a time.

Data set [3] in a line: Toxicity in human PANC1 cells xenografted in nude mouse assessed as pathological changes in liver at 20 mg/kg, ip administered daily for 4 weeks post tumor inoculation by hematoxylin and eosin staining based assay. The format is organism-based. The conditions noted are these: in vivo, 672 h. The essentials: (§2)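 PANC-1 xenografts in nude mice. Dosing daily at 5, 10 or 20 mg/kg/day for 30 days, or 30 mg/kg every three days for the gemcitabine reference. Tumor volume from diameters and tumor weight at end of study. Body weight monitored, kidney and liver examined. T1-weighted MRI on day 30 with Gd-DTPA contrast via tail vein. Mean ± S.D., n = 5, vs control group.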
A general note: Xenograft models place foreign cells or tissue in a host animal.

Data set [4] deals with PANC-1. Briefly: Induction of apoptosis in human PANC1 cells in nutrient-deprived medium assessed as live cells at 5 uM incubated for 24 hrs by Annexin V-FITC/PI double staining based flow cytometric analysis (reference value: 85.75 to 96.8%). The format is functional. The essentials:
as §1

The test system of data set [5] is PANC-1. Briefly: Antitumor activity against human PANC1 cells xenografted in nude mouse assessed as reduction in tumor size at 5 to 20 mg/kg, ip administered daily for 4 weeks post tumor inoculation by Gd-DTPA based T1 weighted MRI analysis. The format is functional, organism-based. The essentials:
as §2

For data set [6], the system named is PANC-1. As to the kind of experiment: Induction of apoptosis in human PANC1 cells in nutrient-deprived medium assessed as early apoptotic cells at 5 uM incubated for 24 hrs by Annexin V-FITC/PI double staining based flow cytometric analysis (reference value: 0.22 to 14.25%). The format is functional. The essentials:
as §1

In data set [7] the test system is PANC-1. Briefly: Induction of apoptosis in human PANC1 cells in nutrient-deprived medium assessed as early apoptotic cells at 10 uM incubated for 24 hrs by Annexin V-FITC/PI double staining based flow cytometric analysis (reference value: 0.22 to 14.25%). The format is functional. The method in brief: as §1
For data set [8], the system named is PANC-1. Briefly: Induction of apoptosis in human PANC1 cells in nutrient-deprived medium assessed as late apoptotic cells at 10 uM incubated for 24 hrs by Annexin V-FITC/PI double staining based flow cytometric analysis (reference value: 0 to 0.9%). The format is functional. The essentials: as §1
Data set [9] has as its system PANC-1. Briefly: Induction of apoptosis in human PANC1 cells in nutrient-deprived medium assessed as late apoptotic cells at 5 uM incubated for 24 hrs by Annexin V-FITC/PI double staining based flow cytometric analysis (reference value: 0 to 0.9%). The format is functional. The method in brief:
as §1

Data set [10] relates to PANC-1. As to the kind of experiment: Induction of apoptosis in human PANC1 cells in nutrient-deprived medium assessed as live cells at 20 uM incubated for 24 hrs by Annexin V-FITC/PI double staining based flow cytometric analysis (reference value: 85.75 to 96.8%). The format is functional. The method in brief: as §1
For data set [11], the system named is PANC-1. Briefly: Induction of apoptosis in human PANC1 cells in nutrient-deprived medium assessed as necrotic cells at 20 uM incubated for 24 hrs by Annexin V-FITC/PI double staining based flow cytometric analysis (reference value: 0 to 2.8%). The format is functional. The method in brief: as §1
Data set [12] concerns PANC-1. As to the kind of experiment: Induction of apoptosis in human PANC1 cells in nutrient-deprived medium assessed as late apoptotic cells at 20 uM incubated for 24 hrs by Annexin V-FITC/PI double staining based flow cytometric analysis (reference value: 0 to 0.9%). The format is functional. The method in brief:
as §1

In data set [13] the test system is PANC-1. As to the kind of experiment: Induction of autophagy in human PANC1 cells in nutrient-deprived medium assessed as reduction in percentage area of LC3 at 10 uM incubated for 24 hrs by DAPI staining based confocal microscopic analysis. The format is functional, cell-based. The method in brief:
(§3)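 LC3-transfected PANC-1 cells under NNC, NDC, or NDC plus 10 µM compound. Cells co-labeled for LC3B and DAPI and imaged by confocal microscopy. LC3 puncta number, percentage area and mean intensity quantified.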

A short description of data set [14]: Toxicity in human PANC1 cells xenografted in nude mouse assessed as mortality at 5 to 20 mg/kg, ip administered daily for 4 weeks post tumor inoculation. The format is organism-based. The following applies: in vivo, 672 h. The method in brief: (§4)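 PANC-1 xenografts in nude mice, 5 per group. Daily injections of 5, 10 or 20 mg/kg for 30 days. Gemcitabine reference arm dosed at 30 mg/kg every three days, compared with untreated controls. Body weight tracked through dosing and deaths recorded. Tumour diameters measured over time and tumours weighed at endpoint. Kidneys and liver examined for lesions.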

The test system of data set [15] is PANC-1. As to the kind of experiment: Growth inhibition of human PANC1 cells in nutrient-deprived medium at 10 uM incubated for 24 hrs by MTT assay (reference value: 0.0 +/- 1.9%). The format is functional. The conditions noted are these: PANC-1, 24 h. For orientation: Tetrazolium dyes change colour on reduction, which living cells bring about.
The test system of data set [16] is PANC-1. As to the kind of experiment: Inhibition of autophagy in human PANC1 cells in nutrient-deprived medium assessed as reduction in LC3-2 expression level at 10 uM incubated for 1 to 6 hrs by Western blot analysis.
Data set [17] relates to PANC-1. As to the kind of experiment: Antitumor activity against human PANC1 cells xenografted in nude mouse assessed as reduction in tumor size at 20 mg/kg, ip administered daily for 4 weeks post tumor inoculation and observed on day 6. The format is functional, organism-based. The method in brief:
as §2

Data set [18] deals with PANC-1. Briefly: Induction of apoptosis in human PANC1 cells in nutrient-deprived medium assessed as necrotic cells at 5 uM incubated for 24 hrs by Annexin V-FITC/PI double staining based flow cytometric analysis (reference value: 0 to 2.8%). The format is functional. The method in brief:
as §1

Data set [19] relates to PANC-1. Briefly: Antitumor activity against human PANC1 cells xenografted in nude mouse assessed as reduction in tumor weight at 20 mg/kg, ip administered daily for 4 weeks post tumor inoculation. The format is functional, organism-based. The method in brief:
as §2

For data set [20], the system named is PANC-1. As to the kind of experiment: Growth inhibition of human PANC1 cells in nutrient-rich medium at 10 uM incubated for 24 hrs by MTT assay (reference value: 0.0 +/- 3.8%). The format is functional. The conditions noted are these: PANC-1, 24 h.
In data set [21] the test system is PANC-1. As to the kind of experiment: Induction of apoptosis in human PANC1 cells in nutrient-deprived medium incubated for 24 hrs by Annexin V-FITC/PI double staining based flow cytometric analysis. The format is functional, cell-based. The essentials:
as §1

For data set [22], the system named is PANC-1. Briefly: Induction of apoptosis in human PANC1 cells in nutrient-deprived medium assessed as necrotic cells at 10 uM incubated for 24 hrs by Annexin V-FITC/PI double staining based flow cytometric analysis (reference value: 0 to 2.8%). The format is functional. The method in brief: as §1
In data set [23] the test system is PANC-1. As to the kind of experiment: Antitumor activity against human PANC1 cells xenografted in nude mouse assessed as reduction in tumor size at 20 mg/kg, ip administered daily for 4 weeks post tumor inoculation and observed on day 9. The format is functional. The method in brief:
as §2

In data set [24] the test system is PANC-1. As to the kind of experiment: Growth inhibition of human PANC1 cells in nutrient-deprived medium incubated for 24 hrs by MTT assay. The format is functional, cell-based. The following applies: PANC-1, 24 h.
The subject of data set [25] is PANC-1. Briefly: Antitumor activity against human PANC1 cells xenografted in ip dosed nude mouse assessed as reduction in tumor size administered daily for 4 weeks post tumor inoculation and observed on day 21 to 30. The format is functional, organism-based. The method in brief:
as §2

Data set [26] has as its system PANC-1. As to the kind of experiment: Induction of autophagy in human PANC1 cells in nutrient-deprived medium assessed as reduction in mean intensity of LC3 at 10 uM incubated for 24 hrs by DAPI staining based confocal microscopic analysis. The format is functional, cell-based. The method in brief: as §3
Data set [27] has as its system PANC-1. As to the kind of experiment: Inhibition of autophagy in human PANC1 cells in nutrient-deprived medium assessed as accumulation of SQSTM1 protein at 10 uM incubated for 1 to 6 hrs by Western blot analysis.
Data set [28] concerns PANC-1. Briefly: Induction of apoptosis in human PANC1 cells in nutrient-deprived medium assessed as live cells at 10 uM incubated for 24 hrs by Annexin V-FITC/PI double staining based flow cytometric analysis (reference value: 85.75 to 96.8%). The format is functional. The essentials:
as §1

Data set [29] can be described thus: Toxicity in human PANC1 cells xenografted in nude mouse assessed as change in body weight at 5 to 20 mg/kg, ip administered daily for 4 weeks post tumor inoculation. The format is organism-based. The conditions noted are these: in vivo, 672 h. The essentials:
as §4

Data set [30] in a line: Toxicity in human PANC1 cells xenografted in nude mouse assessed as pathological changes in kidney at 20 mg/kg, ip administered daily for 4 weeks post tumor inoculation by hematoxylin and eosin staining based assay. The format is organism-based. The following applies: in vivo, 672 h. The method in brief:
as §2

In data set [31] the test system is PANC-1. Briefly: Inhibition of colony formation in human PANC1 cells in nutrient-deprived medium treated for 24 hrs followed by compound washout and subsequent incubation for 14 days by crystal violet staining based assay. The format is functional, cell-based. The method in brief:
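Clonogenic assay of PANC-1 under NDC across several concentrations. Surviving colonies counted, mean ± S.D., n = 3.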

The structures appear in SMILES notation. The source made the active and inactive calls. No cut-off for these calls is given here.

8 compounds from ChEMBL document CHEMBL4346665, “Synthesis and evaluation of tetrahydroquinolin-2(1H)-one derivatives as novel anti-pancreatic cancer agents via targeting autophagy” (Eur J Med Chem, 2019) can be followed below.

The inhibition is the drop in the measured response relative to a control, in per cent. What is called IC50 is the concentration that inhibits the measured activity by half.

In the case of `CC(C)=CCC/C(C)=C/CC1Cc2c(OCCCNC(=O)c3cccs3)cc(=O)n(CCCO)c2CC1(C)C` (configuration not stated), the Activity entry is recorded as “Non-Toxic” in data set [1]; 2.34% in [2]; “Non-Toxic” in data set [3]; 38.56% in data set [4]; 35.35% in data set [6]; 41.58% in [7]. For the same compound, the Activity in data set [8] was 38.03%; in data set [9], 26%; in [10], 1.56%; in [11], 4.36%; in data set [12], 91.74%; in data set [14], “Non-Toxic”. The Activity in [18] was 0.09%; in [21] it was “Dose-dependent effect”; in data set [22] it was 0.14%; in data set [23], 71.25 mm3; in data set [25] it was “Dose-dependent effect”; in [28], 20.25%. In addition, the Activity entry in [29] and in data set [30] was “Non-Toxic” throughout. In addition, the outcome in [5], in data set [13], in data set [16], in data set [19], in data set [26] and in data set [27] was Active. The values for the inhibition at 10 µM in data set [15] and in data set [20] were 72.8% and 11.5%, respectively. Further, the outcome in [17] was inactive. In [24], this compound displayed an IC50 of 4.9 µM. In addition, in [31], the inhibition entry is “Dose-dependent effect”.
With `COc1ccc(NC(=O)Oc2cc(=O)n(CCCO)c3c2CC(C/C=C(\C)CCC=C(C)C)C(C)(C)C3)cc1` (configuration not stated), the figures for the inhibition at 10 µM in [15] and in data set [20] were 64.1% and 0%, respectively. The compound also returned an IC50 in data set [24] of 7.1 µM.
Regarding `CC(C)=CCC1Cc2c(OC(=O)Nc3ccc(F)cc3)cc(=O)n(CCCO)c2CC1(C)C` (configuration not stated), the inhibition at 10 µM in [15] turned out to be 71.2%; in data set [20], 0%. In addition, the IC50 in [24] stood at 7.7 µM.
For `COc1ccccc1NC(=O)Oc1cc(=O)n(CCCO)c2c1CC(CC=C(C)C)C(C)(C)C2` (configuration not stated), in that order: 71.1%, 0% and 7.7 µM.
`CC(C)=CCC/C(C)=C/CC1Cc2c(OCCCNC(=O)c3ccco3)cc(=O)n(CCCO)c2CC1(C)C` (configuration not stated): the inhibition at 10 µM in data set [15] came to 69.5%; in data set [20] it was 2.8%. Further, in [24], inhibition was half-maximal at 5.2 µM (IC50).
For `CC(C)=CCC/C(C)=C/CC1Cc2c(OCCCOc3ccc([N+](=O)[O-])cc3)cc(=O)n(CCCO)c2CC1(C)C` (configuration not stated), in that order: 65.1%, 9.8% and 6.3 µM.
With `CC(C)=CCC1Cc2c(OC(=O)Nc3ccc(F)c(F)c3)cc(=O)n(CCCO)c2CC1(C)C` (configuration not stated), the results for the inhibition at 10 µM in data set [15] and in data set [20] were 76.7% and 0%, respectively. Besides, the IC50 in data set [24] is 7.3 µM.
In the case of `CC(C)=CCC1Cc2c(OC(=O)Nc3ccc(F)c(Cl)c3)cc(=O)n(CCCO)c2CC1(C)C` (configuration not stated), the inhibition at 10 µM in data set [15] amounted to 79.8%; in [20], 0%. Moreover, in data set [24], 6.8 µM corresponded to half-maximal inhibition (IC50).
